Measurements taken from ChEMBL document CHEMBL3425429.
Active and inactive are the calls of the source. The rule behind the calls is not given here.

Legend:
MDA-MB-231 [1] = experiment: Induction of apoptosis in human MDA-MB-231 cells assessed as late apoptotic cells at 0.3 uM after 48 hrs by annexin V-FITC/propidium iodide staining-based flow cytometric analysis (reference value: 4.25%); format: functional
Mus musculus = experiment: In vivo inhibition of MEK phosphorylation in tumor of SCID mouse xenografted with human MDA-MB-231 cells at 30 mg/kg/day, po administered for 18 days measured post last dose by immunohistochemical analysis relative to vehicle-treated control; format: functional, organism-based
Method in brief: (§1)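 SCID mice carrying subcutaneous MDA-MB-231 xenografts received oral dosing once daily for 18 days (vehicle 25% PEG400 plus 5% DMSO in sterile water); at the end, tumors formalin-fixed and paraffin-embedded, 4–8 μm sections immunostained (Ki67, phospho-proteins) or TUNEL/AP-Red labelled, and compared with control.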

[2] = molecular target: Dual specificity mitogen-activated protein kinase kinase 1 (Homo sapiens, UniProt Q02750); experiment: Inhibition of human MEK1
Method in brief: (§2)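 Recombinant human protein kinases screened through the Eurofins KinaseProfiler service. IC50 values are means of two independent experiments.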

[3] = molecular target: Phosphatidylinositol 4,5-bisphosphate 3-kinase catalytic subunit alpha isoform (Homo sapiens, UniProt P42336); experiment: Inhibition of human PI3Kalpha; method in brief: as §2
[4] = molecular target: NUAK family SNF1-like kinase 1 (Homo sapiens, UniProt O60285); experiment: Inhibition of human Ark5; method in brief: as §2
MDA-MB-231 [5] = experiment: Effect on AKT phosphorylation in human MDA-MB-231 cells at 0.001 to 1 uM after 20 hrs by Western blot analysis; format: cell-based
Method in brief: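 MDA-MB-231 cells exposed to a concentration series for 20 h at 37 °C, lysed in RIPA with protease inhibitor cocktail, cleared by centrifugation, protein quantified by Bradford, resolved by SDS-PAGE, transferred to PVDF and immunoblotted.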

[6] = molecular target: Cyclin-dependent kinase 2 (Homo sapiens, UniProt P24941); experiment: Inhibition of human CDK2; method in brief: as §2
[7] = molecular target: Serine/threonine-protein kinase mTOR (Homo sapiens, UniProt P42345); experiment: Inhibition of human mTOR; method in brief: as §2
[8] = molecular target: Protein kinase C alpha type (Homo sapiens, UniProt P17252); experiment: Inhibition of human PKCalpha; method in brief: as §2
Bcr/Abl fusion protein = Bcr/Abl fusion protein (Homo sapiens, UniProt P00519); experiment: Inhibition of human BCR/ABL; format: protein assay
Method in brief: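 Recombinant human BCR-ABL kinase, tested as part of a selected kinase panel through a commercial kinase-profiling service. IC50 is the mean of two independent experiments.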

BT-474 = experiment: Cytotoxicity against human BT474 cells assessed as cell viability after 72 hrs by MTT assay; format: functional, cell-based; conditions: BT-474, 72 h
[9] = molecular target: Serine/threonine-protein kinase Chk1 (Homo sapiens, UniProt O14757); experiment: Inhibition of human CHK1; method in brief: as §2
MDA-MB-231 [10] = experiment: Inhibition of ERK phosphorylation in human MDA-MB-231 cells at 0.001 to 1 uM after 20 hrs by Western blot analysis; format: cell-based
Method in brief: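 MDA-MB-231 cells exposed to a concentration series for 20 h at 37 °C, then washed in ice-cold saline and lysed in RIPA buffer with protease cocktail. Lysates were cleared at 12 000 rpm for 10 min at 4 °C and protein measured by Bradford. Equal protein was run on SDS-PAGE, transferred to PVDF and immunoblotted for phospho-proteins.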

MDA-MB-231 [11] = experiment: Antitumor activity against human MDA-MB-231 cells xenografted in SCID mouse assessed as reduction in number of proliferating cells in tumor at 30 mg/kg/day, po administered for 18 days measured post last dose by Ki67 staining-based assay; format: functional, organism-based; method in brief: as §1
[12] = Cytotoxicity against human HBL1 cells assessed as cell viability after 72 hrs by MTT assay; format: functional, cell-based; conditions: HBL1, 72 h
[13] = molecular target: Proto-oncogene tyrosine-protein kinase Src (Homo sapiens, UniProt P12931)
[14] = Cmax in Sprague-Dawley rat at 10 mg/kg, po by LC/MS analysis; format: ADME, organism-based; design: dose 10 mg/kg, route oral; conditions: in vivo
Method in brief: (§3)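 Single oral gavage dose in male Sprague-Dawley rats fasted overnight; serial blood drawn via surgically placed jugular vein catheters at set times, plasma separated at once and measured by HPLC-MS/MS; noncompartmental parameters fitted; n=5.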

MDA-MB-231 [15] = experiment: Induction of apoptosis in human MDA-MB-231 cells assessed as late apoptotic cells at 0.3 uM after 24 hrs by annexin V-FITC/propidium iodide staining-based flow cytometric analysis (reference value: 2.67%); format: functional
MDA-MB-231 [16] = experiment: Antitumor activity against human MDA-MB-231 cells xenografted in SCID mouse assessed as tumor growth inhibition at 7.5 to 15 mg/kg/day, po qd administered for 18 days measured every 3 days during compound dosing; format: functional, organism-based
Method in brief: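 SCID mice (5–6 weeks) were injected subcutaneously with 100 μL of exponential-phase MDA-MB-231 cells (5 × 10^7 per mL). They were randomized at 150–200 mm3 tumor volume (6 per group) and dosed orally once daily for 18 days in sterile water with 25% PEG400 plus 5% DMSO, with a vehicle group. Tumor volume (ab2/2) was measured every 3 days.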

MDA-MB-231 [17] = experiment: Induction of apoptosis in human MDA-MB-231 cells assessed as viable cells at 0.03 uM after 48 hrs by annexin V-FITC/propidium iodide staining-based flow cytometric analysis (reference value: 94.4%); format: functional; conditions: MDA-MB-231, 48 h, read-out: Activity
Method in brief: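 MDA-MB-231 cells (ATCC; medium with 10% FBS, 37 °C, 5% CO2) plated at 2 × 10^5 per six-well well and treated with a range of concentrations for 24 and 48 h at 37 °C. Cells harvested, washed with ice-cold PBS, stained with annexin V-FITC apoptosis detection kit and analysed by flow cytometry.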

MDA-MB-231 [18] = experiment: Induction of apoptosis in human MDA-MB-231 cells after 24 to 48 hrs by annexin V-FITC/propidium iodide staining-based flow cytometric analysis; format: functional, cell-based
MDA-MB-231 [19] = experiment: Antitumor activity against human MDA-MB-231 cells xenografted in SCID mouse assessed as tumor growth inhibition at 30 mg/kg/day, po qd administered for 18 days measured every 3 days during compound dosing relative to vehicle-treated control; format: functional; conditions: read-out: TGI
Method in brief: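 SCID mice (5–6 weeks) given subcutaneous injections of 5 ×10^6 MDA-MB-231 cells; at 150–200 mm3 tumors, randomized into 6 groups of 6; oral daily dosing (vehicle 25% PEG400 + 5% DMSO in sterile water), paclitaxel 10 mg/kg/week by tail vein; tumors measured every 3 days, volume = ab²/2; side effects monitored daily.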

MDA-MB-231 [20] = experiment: Induction of apoptosis in human MDA-MB-231 cells assessed as early apoptotic cells at 0.3 uM after 24 hrs by annexin V-FITC/propidium iodide staining-based flow cytometric analysis (reference value: 1.58%); format: functional
MDA-MB-231 [21] = experiment: Antimigratory activity against human MDA-MB-231 cells at >0.03 uM after 20 hrs by wound healing assay; format: functional, cell-based
Method in brief: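 MDA-MB-231 monolayers grown to confluence, scratched with a sterile pipet tip, rinsed with saline, then kept in DMEM containing vehicle or compound; wound images taken after 20 h and analysed.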

MDA-MB-435 = experiment: Cytotoxicity against human MDA-MB-435 cells assessed as cell viability after 72 hrs by MTT assay; format: functional, cell-based; conditions: MDA-MB-435, 72 h
Rattus norvegicus = experiment: Apparent volume of distribution at steady state in Sprague-Dawley rat at 10 mg/kg, po by LC/MS analysis; format: ADME, organism-based; design: dose 10 mg/kg, route oral; conditions: in vivo; method in brief: as §3

Dual specificity mitogen-activated protein kinase kinase 1, sequence (Q02750 whole entry): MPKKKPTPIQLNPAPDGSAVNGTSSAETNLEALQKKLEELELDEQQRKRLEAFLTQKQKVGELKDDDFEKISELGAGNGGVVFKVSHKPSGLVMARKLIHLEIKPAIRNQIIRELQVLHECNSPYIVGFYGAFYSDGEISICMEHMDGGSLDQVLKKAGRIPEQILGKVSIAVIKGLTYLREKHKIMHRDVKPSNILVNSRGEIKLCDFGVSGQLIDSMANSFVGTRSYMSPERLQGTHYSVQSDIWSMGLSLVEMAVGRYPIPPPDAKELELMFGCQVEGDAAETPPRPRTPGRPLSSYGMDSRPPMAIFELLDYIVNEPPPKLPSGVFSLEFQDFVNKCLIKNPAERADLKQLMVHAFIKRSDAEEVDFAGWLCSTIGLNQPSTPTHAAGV
Bcr/Abl fusion protein, sequence (P00519 whole entry, the tested form may be a part): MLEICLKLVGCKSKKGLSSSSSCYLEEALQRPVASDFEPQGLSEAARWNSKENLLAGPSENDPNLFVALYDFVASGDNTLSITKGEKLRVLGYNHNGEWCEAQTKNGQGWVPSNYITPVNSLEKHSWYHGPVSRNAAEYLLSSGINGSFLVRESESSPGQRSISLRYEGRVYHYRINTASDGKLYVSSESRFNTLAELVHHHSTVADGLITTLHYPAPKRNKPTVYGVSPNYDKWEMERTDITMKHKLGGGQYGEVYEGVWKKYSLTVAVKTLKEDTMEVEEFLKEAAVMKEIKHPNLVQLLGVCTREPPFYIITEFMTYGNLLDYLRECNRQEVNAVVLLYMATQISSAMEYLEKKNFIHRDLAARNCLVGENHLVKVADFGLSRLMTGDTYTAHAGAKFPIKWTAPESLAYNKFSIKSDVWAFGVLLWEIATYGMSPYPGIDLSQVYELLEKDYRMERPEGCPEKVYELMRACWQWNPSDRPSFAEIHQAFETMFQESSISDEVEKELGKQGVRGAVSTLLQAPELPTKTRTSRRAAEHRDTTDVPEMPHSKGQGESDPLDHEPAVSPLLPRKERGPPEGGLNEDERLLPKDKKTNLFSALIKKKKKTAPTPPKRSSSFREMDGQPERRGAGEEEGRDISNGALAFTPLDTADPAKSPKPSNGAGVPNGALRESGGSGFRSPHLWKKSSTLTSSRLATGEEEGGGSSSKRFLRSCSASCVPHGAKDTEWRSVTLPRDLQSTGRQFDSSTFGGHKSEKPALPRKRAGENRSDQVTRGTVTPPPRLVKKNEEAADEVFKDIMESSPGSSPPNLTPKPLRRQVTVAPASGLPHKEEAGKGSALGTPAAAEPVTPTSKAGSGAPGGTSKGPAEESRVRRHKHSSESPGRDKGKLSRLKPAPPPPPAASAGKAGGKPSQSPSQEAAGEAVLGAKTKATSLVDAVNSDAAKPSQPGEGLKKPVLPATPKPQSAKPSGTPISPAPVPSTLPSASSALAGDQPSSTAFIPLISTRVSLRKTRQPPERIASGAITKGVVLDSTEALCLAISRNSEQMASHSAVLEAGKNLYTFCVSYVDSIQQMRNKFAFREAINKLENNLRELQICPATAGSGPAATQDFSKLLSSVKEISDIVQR
Bcr/Abl fusion protein, sequence (P11274 whole entry, further chain, the tested form may be a part): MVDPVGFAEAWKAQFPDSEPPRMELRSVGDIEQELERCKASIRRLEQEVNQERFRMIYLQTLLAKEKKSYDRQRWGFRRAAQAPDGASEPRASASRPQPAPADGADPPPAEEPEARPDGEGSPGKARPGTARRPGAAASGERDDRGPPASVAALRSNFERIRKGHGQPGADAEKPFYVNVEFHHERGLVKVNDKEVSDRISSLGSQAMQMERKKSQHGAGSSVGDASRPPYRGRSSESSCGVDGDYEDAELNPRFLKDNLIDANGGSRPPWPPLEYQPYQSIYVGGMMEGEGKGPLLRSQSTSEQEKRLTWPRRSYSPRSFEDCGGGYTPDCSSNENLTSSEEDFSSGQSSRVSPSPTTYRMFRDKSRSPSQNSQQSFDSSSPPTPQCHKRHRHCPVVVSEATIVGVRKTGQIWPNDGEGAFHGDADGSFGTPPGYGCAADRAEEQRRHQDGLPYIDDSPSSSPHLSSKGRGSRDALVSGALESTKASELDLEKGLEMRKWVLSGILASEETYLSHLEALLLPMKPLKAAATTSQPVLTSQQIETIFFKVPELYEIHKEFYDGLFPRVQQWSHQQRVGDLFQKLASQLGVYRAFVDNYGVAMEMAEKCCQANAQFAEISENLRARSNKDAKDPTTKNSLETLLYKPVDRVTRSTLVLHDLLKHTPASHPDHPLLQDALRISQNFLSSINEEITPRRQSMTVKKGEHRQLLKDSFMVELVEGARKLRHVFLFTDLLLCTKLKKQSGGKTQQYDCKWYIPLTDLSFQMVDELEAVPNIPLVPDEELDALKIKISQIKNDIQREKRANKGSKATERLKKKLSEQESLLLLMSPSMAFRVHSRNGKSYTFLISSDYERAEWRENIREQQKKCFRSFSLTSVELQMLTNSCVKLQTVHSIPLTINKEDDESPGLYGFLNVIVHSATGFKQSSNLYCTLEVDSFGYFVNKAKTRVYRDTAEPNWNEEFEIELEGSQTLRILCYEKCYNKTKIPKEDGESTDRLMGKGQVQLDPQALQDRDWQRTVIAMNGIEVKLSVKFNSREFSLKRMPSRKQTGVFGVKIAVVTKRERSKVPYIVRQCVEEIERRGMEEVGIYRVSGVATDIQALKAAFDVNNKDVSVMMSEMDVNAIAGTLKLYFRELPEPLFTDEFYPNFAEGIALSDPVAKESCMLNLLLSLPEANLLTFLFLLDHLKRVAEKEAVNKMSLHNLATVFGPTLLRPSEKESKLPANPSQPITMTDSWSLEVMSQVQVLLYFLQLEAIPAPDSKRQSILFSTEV
NUAK family SNF1-like kinase 1, sequence (O60285 whole entry): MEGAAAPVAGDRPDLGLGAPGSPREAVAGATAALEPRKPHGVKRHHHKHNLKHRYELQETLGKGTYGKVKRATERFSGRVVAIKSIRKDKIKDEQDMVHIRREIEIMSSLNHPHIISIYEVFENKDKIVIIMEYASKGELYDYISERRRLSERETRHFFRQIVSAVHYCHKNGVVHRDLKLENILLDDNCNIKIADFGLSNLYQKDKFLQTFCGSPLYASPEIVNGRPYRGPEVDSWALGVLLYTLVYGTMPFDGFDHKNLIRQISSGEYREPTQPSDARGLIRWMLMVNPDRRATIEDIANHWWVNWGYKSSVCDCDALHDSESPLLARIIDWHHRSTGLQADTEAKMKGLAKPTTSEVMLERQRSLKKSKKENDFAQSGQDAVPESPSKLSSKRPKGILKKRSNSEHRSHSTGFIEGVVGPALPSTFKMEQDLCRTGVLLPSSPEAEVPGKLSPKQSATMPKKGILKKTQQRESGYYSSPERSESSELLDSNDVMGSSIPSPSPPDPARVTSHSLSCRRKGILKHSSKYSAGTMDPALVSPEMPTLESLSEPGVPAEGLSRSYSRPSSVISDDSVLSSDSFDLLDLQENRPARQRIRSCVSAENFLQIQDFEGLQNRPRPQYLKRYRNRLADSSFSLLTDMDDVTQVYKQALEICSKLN
Serine/threonine-protein kinase Chk1, sequence (O14757 whole entry): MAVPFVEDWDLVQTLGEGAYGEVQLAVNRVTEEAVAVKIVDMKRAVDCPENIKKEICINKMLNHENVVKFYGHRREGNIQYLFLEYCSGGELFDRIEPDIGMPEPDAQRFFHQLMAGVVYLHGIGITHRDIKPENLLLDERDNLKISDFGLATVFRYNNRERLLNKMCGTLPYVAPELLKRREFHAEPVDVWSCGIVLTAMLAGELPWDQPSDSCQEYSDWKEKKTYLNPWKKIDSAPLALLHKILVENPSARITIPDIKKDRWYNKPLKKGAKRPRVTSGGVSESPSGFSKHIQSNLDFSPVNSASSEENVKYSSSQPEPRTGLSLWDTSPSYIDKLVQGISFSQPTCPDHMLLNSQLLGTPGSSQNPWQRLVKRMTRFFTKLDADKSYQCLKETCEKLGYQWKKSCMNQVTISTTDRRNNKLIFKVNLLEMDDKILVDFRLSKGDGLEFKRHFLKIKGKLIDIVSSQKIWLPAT

Q: Which results are given for `CCn1nc(C#Cc2cc(C(=O)Nc3ccc(CN4CCN(C)CC4)c(C(F)(F)F)c3)ccc2C)c2c(N)ncnc21`?
A: Activity (MDA-MB-231 [1]): 10.3%; inhibition (Mus musculus): Active; IC50 [2]: > 10 µM; IC50 [3]: > 10 µM; IC50 [4]: > 10 µM; Activity (MDA-MB-231 [5]): inactive; IC50 [6]: > 10 µM; IC50 [7]: > 10 µM; IC50 [8]: > 10 µM; IC50 (Bcr/Abl fusion protein): 0.001 µM; IC50 (BT-474): > 10 µM; IC50 [9]: > 10 µM; inhibition (MDA-MB-231 [10]): Active; Activity (MDA-MB-231 [11]): Active; IC50 [12]: 10 µM; IC50 [13]: 0.03 µM; Cmax [14]: 215 ng/mL; Activity (MDA-MB-231 [15]): 15.5%; TGI (MDA-MB-231 [16]): Active; viability at 0.03 µM (MDA-MB-231 [17]): 90.5%; Activity (MDA-MB-231 [18]): Dose-dependent effect; inhibition in vivo at 30 mg/kg/day (MDA-MB-231 [19]): > 100%; Activity (MDA-MB-231 [20]): 6.51%; Activity (MDA-MB-231 [21]): Active; IC50 (MDA-MB-435): 0.005 µM; Vdss(app) (Rattus norvegicus): 38.57 L/kg
